Measurements as given in PMC5689068 (ACS chemical neuroscience, 2016).

Tests used:
[1] = In vitro stability in human plasma; assay type: in vitro ADME
Method in brief: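 Test compound stock (50 mg/mL in water) was diluted 5-fold into lithium-heparin human plasma and incubated at 37 °C. Samples were taken at 1, 2, 4, 6, 12 and 24 h, quenched with EtOH and centrifuged. Supernatant was run on C-18 RP-HPLC (10–90% acetonitrile, 40 min). t1/2 = 0.693/b, where b is the slope of ln(fraction parent remaining) versus time. Three independent experiments.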

[2] = system: SNL rats; details: nerve-injured animals (L5/L6 SNL), i.th., dose-dependent; cited from earlier work
[3] = system: naïve rats; details: naïve animals, i.th.; cited from earlier work
[4] = In vitro stability in rat plasma; assay type: in vitro ADME; details: for half-life: plasma, t1/2 in rat plasma, 37 °C
[5] = Rat plasma stability of 1 with or without protease inhibitors; assay type: in vitro ADME; details: t1/2, rat plasma, calculated after a 4 h incubation
Method in brief: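 Test compound was added to rat plasma together with one protease inhibitor (60 nM bestatin, 100 µM chymostatin, 1 mM PMSF, 10 µM captopril or 1 mM EDTA), with all five combined, or with none. Incubation was at 37 °C after 5-fold dilution of the stock. Parent remaining was measured by RP-HPLC after EtOH quench. t1/2 was calculated after 4 h incubation as 0.693/slope of ln(fraction remaining) versus time.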

[6] = target: BK receptors; assay: Radioligand competition binding assay with [3H]BK in rat brain membranes; details: pH 6.8, rat brain membranes, 1 nM [3H]BK; for IC50: read-out: IC50, BK receptors, [3H]BK
[7] = system: naïve rats; assay: von Frey filament and Infra-Red tests in naïve rats; assay type: in vivo, rat
Method in brief: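 Nonfasted male Sprague-Dawley rats (250–300 g) carried i.th. catheters placed through the atlanto-occipital membrane to lumbar level under ketamine/xylazine (80/12 mg/kg i.p.). Naïve rats received Dyn A-(2–13) with or without test compound (3 nmol/5 µL i.th.). Tests were run every 20 min up to 120 min. Infrared paw withdrawal latency was calibrated to ~20 s on the uninjured paw; von Frey thresholds used the up-down/Dixon method. One-way ANOVA, p ≤ 0.05.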

[8] = system: SNL rats; assay: Hypersensitivity tests in L5/L6 spinal nerve ligation; assay type: in vivo, rat; details: i.th.
Method in brief: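 L5/L6 spinal nerve-ligated male Sprague-Dawley rats (250–300 g, nonfasted) with lumbar-level i.th. catheters received test compound or vehicle at 3 nmol/5 µL i.th. Tactile paw withdrawal thresholds were measured against baseline and post-SNL values with von Frey filaments (up-down method, Dixon analysis) every 20 min up to 120 min after injection. One-way ANOVA, significance at p ≤ 0.05.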

[9] = i.th. co-administration 3 nmol/5 μL with Dyn A-(2–13) 3 nmol

Structure (SMILES): CC[C@H](C)[C@H](NC(=O)[C@H](CCCNC(=N)N)NC(=O)[C@H](CC(C)C)NC(=O)[C@@H](N)Cc1ccccc1)C(=O)N[C@@H](CCCNC(=N)N)C(=O)N1CCC[C@H]1C(=O)N[C@@H](CCCCN)C(=O)O [compound 1, H-Phe-Leu-Arg-Ile-Arg-Pro-Lys-OH]
- time to degradation ([1]; human plasma incubation): ≤ 4 h
- remaining at 24 h, 10 mg/mL ([1]; human, human plasma): 0%
- half-life ([1]; human, plasma): 144 min
- thermal hyperalgesia and mechanical hypersensitivity [2]: reverse thermal hyperalgesia and mechanical hypersensitivity
- Dyn A-induced hyperalgesia and motor impairments [3]: block Dyn A-induced hyperalgesia and motor impairments
- time to complete degradation ([4]; rat plasma incubation): ≤ 4 h
- half-life ([4]; rat, 24 h study): < 1 h
- remaining at 24 h, 10 mg/mL ([4]; rat, rat plasma): 0%
- half-life ([5]; 60 nM bestatin): 48 min
- half-life ([5]; 1 mM EDTA): 48 min
- half-life ([5]; 1 mM PMSF): 48 min
- log[IC50], BK receptors, [3H]BK [6]: −6.83 ± 0.09
- IC50 [6]: 150 nM

Structure (SMILES): CC[C@H](C)[C@H](NC(=O)[C@H](CCCNC(=N)N)NC(=O)[C@@H](CC(C)C)NC(=O)[C@@H](N)Cc1ccccc1)C(=O)N[C@@H](CCCNC(=N)N)C(=O)N1CCC[C@H]1C(=O)N[C@@H](CCCCN)C(=O)O [compound 16, H-Phe-D-Leu-Arg-Ile-Arg-Pro-Lys-OH]
- Intact (%) ([1]; human plasma, after a 24 h incubation): more than 95%
- remaining at 24 h, 10 mg/mL ([1]; human, human plasma): 99 ± 10%
- increase in stability in plasma compared to that of 1 [4]: 229 fold
- Intact (%) ([4]; rat plasma, after a 24 h incubation): more than 95%
- half-life ([4]; rat, calculated from a 5 day stability test): 160 h
- remaining at 24 h, 10 mg/mL ([4]; rat, rat plasma): 99 ± 9%
- remaining at 120 h, 10 mg/mL ([4]; rat, rat plasma): 66%
- Dyn A-(2–13)-induced tactile hypersensitivity (von Frey filament test) [7, 9]: blocked
- Dyn A-(2–13)-induced thermal hypersensitivity (Infra-Red test) [7, 9]: blocked
- time of maximal paw withdrawal threshold and latency after injection ([7]; i.th., 3 nmol/5 μL): 40 min
- nerve injury-related tactile hypersensitivity [8]: modulated
- log[IC50], BK receptors, [3H]BK [6]: −6.90 ± 0.23
- IC50 [6]: 130 nM
